Test results as given in paper PMC3206322 (ACS chemical neuroscience, 2011).
Several values for one entry are separate records, joined by “and”; a condition that tells them apart may be missing. Equal values may be shown once.

Assays:
Type in all cases: cell-based
GluA2Qflip AMPA receptor [1] = molecular target: T1, GluA2Qflip AMPA receptor (Homo sapiens, UniProt P42262); experiment: Laser-pulse photolysis rate measurement of channel opening; conditions: for Mechanism of inhibition: inhibited both kop and kcl
Outline: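 Transfected HEK-293S cells expressing GluA2Qflip were whole-cell clamped at −60 mV, pH 7.4, 22 °C. After 6 s preincubation with inhibitor, caged glutamate was photolysed by a 355 nm laser pulse of 200–800 μJ, with released glutamate calibrated against free glutamate in the same cell. The kcl term was taken from kobs at 100 μM glutamate over a range of inhibitor concentrations (eq 4), and kop at 350 μM (eq 5).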

GluA2Qflip AMPA receptor [2] = molecular target: T1, GluA2Qflip AMPA receptor; experiment: Laser-pulse photolysis amplitude measurement of whole-cell current
Outline: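 HEK-293S cells in DMEM/10% FBS at 37 °C, 5% CO2, were transiently transfected with GluA2Qflip by calcium phosphate, with GFP and large T-antigen plasmids, and used at 48 h. Whole-cell recording at −60 mV, pH 7.4, 22 °C in HEPES/NaCl buffer. Caged glutamate was photolysed by a 355 nm pulse after 6 s inhibitor preincubation. The A/AI ratio versus inhibitor concentration was fitted by eq 6.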

GluA2Qflip AMPA receptor [3] = molecular target: T1, GluA2Qflip AMPA receptor; experiment: Solution-flow amplitude measurement of whole-cell current; conditions: Ki (closed-channel), solution-flow technique, GluA2Qflip in HEK-293 cells; 100 μM glutamate; amplitude A/AI, eq 6
[4] = Ki (100 μM glu), amplitude measurement, laser-pulse photolysis, GluA2Qflip in HEK-293 cells, 100 μM glutamate, closed-channel state

T1 sequence (P42262 25-883 isoform P42262-2 limits assumed): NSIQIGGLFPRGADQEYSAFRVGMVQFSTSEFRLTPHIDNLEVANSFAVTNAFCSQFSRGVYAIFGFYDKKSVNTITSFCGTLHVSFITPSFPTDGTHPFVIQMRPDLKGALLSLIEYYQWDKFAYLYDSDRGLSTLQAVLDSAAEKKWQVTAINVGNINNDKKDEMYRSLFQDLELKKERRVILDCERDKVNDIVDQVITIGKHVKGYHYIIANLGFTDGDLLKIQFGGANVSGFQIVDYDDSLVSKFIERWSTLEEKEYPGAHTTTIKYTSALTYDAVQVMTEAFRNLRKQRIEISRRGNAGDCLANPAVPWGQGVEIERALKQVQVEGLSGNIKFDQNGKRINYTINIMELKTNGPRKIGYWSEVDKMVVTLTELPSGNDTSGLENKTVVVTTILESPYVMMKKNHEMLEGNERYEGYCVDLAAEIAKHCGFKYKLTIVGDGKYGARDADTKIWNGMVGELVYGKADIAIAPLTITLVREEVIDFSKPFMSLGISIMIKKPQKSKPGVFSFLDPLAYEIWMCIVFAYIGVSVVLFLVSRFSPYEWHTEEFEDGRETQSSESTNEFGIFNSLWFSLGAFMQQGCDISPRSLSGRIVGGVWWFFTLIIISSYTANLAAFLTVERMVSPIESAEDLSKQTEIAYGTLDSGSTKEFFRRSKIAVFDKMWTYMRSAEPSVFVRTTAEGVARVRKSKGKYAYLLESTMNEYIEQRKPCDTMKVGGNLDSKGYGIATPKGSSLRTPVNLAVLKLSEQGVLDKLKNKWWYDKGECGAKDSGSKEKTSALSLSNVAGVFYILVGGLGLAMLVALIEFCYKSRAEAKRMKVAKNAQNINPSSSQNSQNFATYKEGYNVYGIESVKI

Compound	Ki (GluA2Qflip AMPA receptor [1])	Mechanism of inhibition (GluA2Qflip AMPA receptor [1])	Ki (GluA2Qflip AMPA receptor [2]) [µM]	Ki (GluA2Qflip AMPA receptor [2]; [4]) [µM]	Ki (GluA2Qflip AMPA receptor [3]) [µM]
Nc1ccc(C2=NNC(=O)Cc3cc4c(cc32)OCO4)cc1 [BDZ-2, 1-(4-aminophenyl)-3,5-dihydro-7,8-methylenedioxy-4H-2,3-benzodiazepin-4-one]	48 µM and 194 µM	noncompetitive	23 to 25	25 ± 1	25 ± 1
CC1=NN=C(c2ccc(N)cc2)c2cc3c(cc2C1)OCO3 [GYKI 52466, 1-(4-aminophenyl)-4-methyl-7,8-methylenedioxy-5H-2,3-benzodiazepine]	61 µM and 128 µM	noncompetitive	14 to 16	15 ± 1	14 ± 1
